Experimental data from ChEMBL document CHEMBL1773039, “Structure-Activity Study of Dihydrocinnamic Acids and Discovery of the Potent FFA1 (GPR40) Agonist TUG-469” (ACS Med Chem Lett, 2010).
Calls of active or inactive are those of the source. The calls are words filed in the database; no cut-off is given here.

Assays:
[1] = target: T1, Peroxisome proliferator-activated receptor gamma (Homo sapiens) (UniProt P37231); experiment: Transactivation of human PPARgamma ligand binding domain transfected in mouse embryo fibroblasts assessed as renilla luciferase activity at 1 uM after 18 hrs by luminometry relative to 1 uM rosiglitazone
T1 sequence (whole entry): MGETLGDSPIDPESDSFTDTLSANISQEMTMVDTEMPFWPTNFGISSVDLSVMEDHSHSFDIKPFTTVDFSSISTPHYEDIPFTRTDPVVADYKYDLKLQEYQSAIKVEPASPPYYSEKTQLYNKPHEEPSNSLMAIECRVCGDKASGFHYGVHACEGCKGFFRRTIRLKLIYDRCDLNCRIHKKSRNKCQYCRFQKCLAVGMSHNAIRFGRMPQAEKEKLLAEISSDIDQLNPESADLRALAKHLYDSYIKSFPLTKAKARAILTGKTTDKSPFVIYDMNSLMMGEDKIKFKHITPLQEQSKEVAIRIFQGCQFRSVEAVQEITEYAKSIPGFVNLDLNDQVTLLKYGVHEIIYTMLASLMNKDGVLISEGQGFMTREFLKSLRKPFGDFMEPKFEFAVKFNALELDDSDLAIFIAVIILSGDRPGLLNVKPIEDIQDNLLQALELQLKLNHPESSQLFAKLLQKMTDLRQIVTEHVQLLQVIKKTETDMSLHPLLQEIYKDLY

[2] = target: Free fatty acid receptor 3 (Homo sapiens) (UniProt O14843); experiment: Agonist activity at human GPR41 in HEK293 cells
Sequence of Free fatty acid receptor 3 (Homo sapiens) (O14843 whole entry, looked up, the tested form may be a part): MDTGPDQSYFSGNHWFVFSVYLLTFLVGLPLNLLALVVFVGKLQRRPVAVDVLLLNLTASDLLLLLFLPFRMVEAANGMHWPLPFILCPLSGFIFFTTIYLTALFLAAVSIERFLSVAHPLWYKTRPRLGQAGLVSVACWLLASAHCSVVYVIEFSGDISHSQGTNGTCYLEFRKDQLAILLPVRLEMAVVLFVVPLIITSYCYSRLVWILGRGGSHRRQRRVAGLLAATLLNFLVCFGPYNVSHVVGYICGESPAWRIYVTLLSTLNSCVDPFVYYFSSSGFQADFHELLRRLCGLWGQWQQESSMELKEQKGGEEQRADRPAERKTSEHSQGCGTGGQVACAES

[3] = target: T1, Peroxisome proliferator-activated receptor gamma (Homo sapiens); experiment: Transactivation of human PPARgamma ligand binding domain transfected in mouse embryo fibroblasts at 100 uM after 18 hrs analyzed by photinus and renilla luciferase activity by luminometry relative to 1 uM rosiglitazone
[4] = target: Free fatty acid receptor 2 (Homo sapiens) (UniProt O15552); experiment: Agonist activity at human GPR43 in HEK293 cells
Sequence of Free fatty acid receptor 2 (Homo sapiens) (O15552 whole entry, looked up): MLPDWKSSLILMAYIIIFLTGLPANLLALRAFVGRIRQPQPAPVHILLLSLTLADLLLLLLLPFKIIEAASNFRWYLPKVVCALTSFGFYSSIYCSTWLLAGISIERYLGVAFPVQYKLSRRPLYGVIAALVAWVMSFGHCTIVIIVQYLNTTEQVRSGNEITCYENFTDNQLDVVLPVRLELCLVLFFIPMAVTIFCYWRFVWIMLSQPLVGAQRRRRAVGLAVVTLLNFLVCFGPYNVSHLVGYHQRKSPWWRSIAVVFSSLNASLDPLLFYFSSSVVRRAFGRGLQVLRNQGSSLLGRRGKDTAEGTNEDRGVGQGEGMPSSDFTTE

[5] = target: T2, Free fatty acid receptor 1 (Homo sapiens, UniProt O14842); experiment: Agonist activity at human FFA1 transfected in 1321N1 cells assessed as calcium mobilization by microplate assay relative to 10 uM TUG-20; type: functional, cell-based
T2 sequence (O14842 whole entry): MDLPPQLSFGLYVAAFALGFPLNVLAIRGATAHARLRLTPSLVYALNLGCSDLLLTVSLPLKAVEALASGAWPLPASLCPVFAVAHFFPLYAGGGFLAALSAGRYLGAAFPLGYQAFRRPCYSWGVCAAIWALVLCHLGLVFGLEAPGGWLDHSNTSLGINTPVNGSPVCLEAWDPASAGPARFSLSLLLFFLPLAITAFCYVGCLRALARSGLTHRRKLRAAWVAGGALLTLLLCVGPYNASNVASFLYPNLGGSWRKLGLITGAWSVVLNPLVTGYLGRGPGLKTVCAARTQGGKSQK
Outline: (§1)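 Calcium mobilization in hFFA1-expressing cells was measured as full concentration-response curves and reported as pEC50. Efficacy is % of the response to 10 μM of the reference agonist.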

[6] = target: T2, Free fatty acid receptor 1; experiment: Agonist activity at human FFA1 transfected in 1321N1 cells assessed as calcium mobilization by microplate assay; type: functional, cell-based; outline: as §1
[7] = species on record: Homo sapiens; experiment: Selectivity for human FFA1 over human PPARgamma
[8] = target: T2, Free fatty acid receptor 1; experiment: Agonist activity at human FFA1 transfected in 1321N1 cells under serum-free condition after 1 hr by dose response curve/dynamic mass redistribution optical biosensor assay; type: functional, cell-based
Outline: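 hFFA1-transfected 1321N1 cells were exposed to a range of agonist concentrations. Label-free dynamic mass redistribution was tracked over time as the resonant wavelength shift (pm), a read-out of receptor activation. pEC50 was taken from concentration-response curves of this signal.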

[9] = target: T2, Free fatty acid receptor 1; experiment: Agonist activity at human FFA1 transfected in 1321N1 cells assessed as calcium mobilization by microplate assay relative to linoleic acid; type: functional, cell-based
[10] = target: T2, Free fatty acid receptor 1; experiment: Agonist activity at human FFA1 transfected in 1321N1 cells assessed as calcium mobilization by microplate assay in presence of 0.05 % bovine serum albumin; type: functional, cell-based
Outline: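 Calcium-response assay at hFFA1, with 0.05% BSA added to the assay because the compound dissolves poorly.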

[11] = target: T2, Free fatty acid receptor 1; experiment: Agonist activity at human FFA1 transfected in 1321N1 cells assessed as calcium mobilization by microplate assay in presence of 0.5 % bovine serum albumin; type: functional, cell-based

Row | Structure (SMILES) | Activity [1] | Activity [2] | Activity [3] | Activity [4] | Efficacy [5] [%] | EC50 [6] [nM] | fold change (FC) [7] | EC50 [8] [nM] | Activity [9] [%] | EC50 [10] [nM] | EC50 [11] [nM]
1 | O=C(O)CCc1ccc(NCc2cccc(C(F)(F)F)c2)cc1 | inactive | inactive | – | inactive | 102 | 186 | > 100 | – | – | – | –
2 | O=C(O)CCc1ccc(CNc2ccccc2)cc1 | inactive | inactive | inactive | inactive | 101 | 21400 | > 100 | – | – | – | –
3 | O=C(O)CCc1ccc(OCc2ccccc2)c(I)c1 | inactive | inactive | 42% | inactive | 81 | 12600 | > 100 | – | – | – | –
4 | O=C(O)CCc1ccc(C#Cc2ccccc2)cc1 | inactive | inactive | – | inactive | 108 | 200 | > 100 | – | – | – | –
5 | O=C(O)CCc1ccc(NCc2ccc(-c3ccccc3)cc2)cc1 | inactive | inactive | 23% | inactive | 92 | 417 | > 100 | – | – | – | –
6 | O=C(O)CCc1ccc(NCc2cccc(Br)c2)cc1 | inactive | inactive | 27% | inactive | 110 | 174 | > 100 | – | – | – | –
7 | O=C(O)CCc1ccc(NCc2ccccc2)cc1 | inactive | inactive | 7% | inactive | 89 | 759 | > 100 | – | – | – | –
8 | CC(Oc1ccc(CCC(=O)O)cc1)c1ccccc1 (stereo unspecified) | inactive | inactive | – | inactive | 106 | 3310 | > 100 | – | – | – | –
9 | Cc1cc(Oc2ncc(C(F)(F)F)cc2Cl)ccc1CC1SC(=O)NC1=O (stereo unspecified) | – | – | – | – | 103 | 178 | – | – | – | – | –
10 | O=C(O)CCc1ccc2oc(-c3ccccc3)cc2c1 | inactive | inactive | inactive | inactive | 92 | 2450 | > 100 | – | – | – | –
11 | O=C(O)CCc1ccc(NCc2cccc(Oc3ccccc3)c2)cc1 [GW9508] | – | – | 54% | – | 103 | 28.8 | – | 87.1 | – | – | –
12 | O=C(O)CCc1ccc(NCc2ccc(Oc3ccccc3)cc2)cc1 | inactive | inactive | 34% | inactive | 100 | 182 | > 100 | – | – | – | –
13 | Cc1ccc(-c2cccc(CNc3ccc(CCC(=O)O)cc3)c2)cc1 | inactive | inactive | 31% | inactive | 92 | 126 | > 100 | – | – | – | –
14 | O=C(O)CCc1ccc(CCc2ccccc2)cc1 | inactive | inactive | – | inactive | 116 | 3630 | > 100 | – | – | – | –

Next, values leading:

Row | Activity [1] | Activity [2] | Activity [3] | Activity [4] | Efficacy [5] [%] | EC50 [6] [nM] | fold change (FC) [7] | EC50 [8] [nM] | Activity [9] [%] | EC50 [10] [nM] | EC50 [11] [nM] | Structure (SMILES)
15 | inactive | inactive | 37% | inactive | 105 | 120 | > 100 | – | – | – | – | COc1ccccc1-c1cccc(COc2ccc(CCC(=O)O)cc2)c1
16 | inactive | inactive | – | inactive | 99 | 447 | > 100 | – | – | – | – | O=C(O)CCc1ccc(OCc2ccccc2Br)cc1
17 | inactive | inactive | 51% | inactive | 98 | 57.5 | > 100 | – | – | – | – | O=C(O)CCc1ccc(OCc2cccc(Oc3ccccc3)c2)cc1
18 | inactive | inactive | – | inactive | 102 | 525 | > 100 | – | – | – | – | N#Cc1cccc(COc2ccc(CCC(=O)O)cc2)c1
19 | inactive | inactive | inactive | inactive | 97 | 912 | > 100 | – | – | – | – | O=C(O)CCc1ccc(OCc2ccc(-c3ccccc3)cc2)cc1
20 | inactive | inactive | 7% | inactive | – | 457 | – | 832 | 123 | – | – | O=C(O)CCc1ccc(OCc2ccccc2)cc1 [BENZYLOXYPHENYLPROPANOIC ACID]
21 | inactive | inactive | 15% | inactive | 86 | 490 | > 100 | – | – | – | – | Cc1ccc(-c2cccc(COc3ccc(CCC(=O)O)cc3)c2)cc1
22 | inactive | inactive | 23% | inactive | 98 | 204 | > 100 | – | – | – | – | O=C(O)CCc1ccc(OCc2ccc(Oc3ccccc3)cc2)cc1
23 | inactive | inactive | 51% | inactive | 109 | 69.2 | > 100 | – | – | – | – | COc1ccccc1-c1cccc(CNc2ccc(CCC(=O)O)cc2)c1
24 | inactive | inactive | inactive | inactive | 88 | 6310 | > 100 | – | – | – | – | O=C(O)CCc1ccc(COc2ccccc2)cc1
25 | inactive | inactive | 37% | inactive | 112 | 50.1 | > 100 | 263 | – | 81.3 | 562 | Cc1ccccc1-c1cccc(COc2ccc(CCC(=O)O)cc2)c1
26 | inactive | inactive | – | inactive | 98 | 550 | > 100 | – | – | – | – | O=C(O)CCc1ccc(OCc2ccc(Br)cc2)cc1
27 | inactive | inactive | 19% | inactive | 99 | 89.1 | > 100 | – | – | – | – | O=C(O)CCc1ccc(OCc2cccc(Br)c2)cc1
28 | inactive | inactive | 25% | inactive | 105 | 135 | > 100 | – | – | – | – | O=C(O)CCc1ccc(OCc2cccc(-c3ccccc3)c2)cc1
29 | inactive | inactive | – | inactive | – | – | > 100 | – | – | – | – | O=C(O)CCc1ccc(OCc2ccccc2-c2ccccc2)cc1
30 | inactive | inactive | – | inactive | 103 | 83.2 | > 100 | – | – | – | – | O=C(O)CCc1ccc(OCc2cccc(C(F)(F)F)c2)cc1
31 | inactive | inactive | 33% | inactive | 101 | 53.7 | > 100 | – | – | – | – | O=C(O)CCc1ccc(NCc2cccc(-c3ccccc3)c2)cc1
